According to ChEMBL document CHEMBL5376016, “Synthesis of novel rapanone derivatives via organocatalytic reductive C-alkylation: biological evaluation of antioxidant properties, in vivo zebrafish embryo toxicity, and docking studies” (RSC Med Chem, 2024):
≈ marks a conversion by molar mass, not a printed value.

Columns and labels:
[1] = Acute toxicity in zebrafish embryo assessed as morphological changes by measuring bent spine at upto 160 uM measured after 96 hrs post fertilization; design: species or system Danio rerio; conditions: in vivo
Method in brief: (§1)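 Wild-type Danio rerio embryos were exposed in milli-Q water with compound dissolved in DMSO (≤0.25 v/v final). Controls were milli-Q water and water with DMSO. Embryos were held at 26.8 ± 1 °C and scored by inverted microscope at 24–96 hpf, after exposure at 160 µM, for bent spine, yolk sac edema, pericardial edema, short tail and bent tail.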

[2] = Acute toxicity in zebrafish embryo assessed as survival rate at 160 uM measured after 96 hrs post fertilization relative to control; design: species or system Danio rerio; conditions: in vivo
Method in brief: (§2)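 Lethality endpoints were coagulation and absence of heartbeat, checked by inverted microscope. Survival was compared with untreated embryos across three independent experiments; mean ± SD, ANOVA.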

[3] = Antioxidant activity assessed as ABTS radical scavenging activity after 6 mins by spectrophotometric analysis; assay type: functional
[4] = Acute toxicity in zebrafish embryo assessed as morphological changes by measuring short tail at upto 160 uM measured after 96 hrs post fertilization; design: species or system Danio rerio; conditions: in vivo; method in brief: as §1
[5] = Antioxidant activity assessed as DPPH radical scavenging activity after 30 mins by spectrophotometric analysis; assay type: functional
Method in brief: (§3)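 Ascorbic acid was the reference standard. For DPPH, 0.2 mM DPPH in methanol was kept in the dark, mixed with compound at 5–160 µM (DMSO stock), and incubated 30 min in the dark at room temperature, then A517 was read. %RSA = (Ac−As)/Ac×100. Triplicate runs; IC50 taken from the plot of % scavenging versus concentration.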

[6] = Acute toxicity in zebrafish embryo assessed as survival rate at 20 uM measured after 96 hrs post fertilization relative to control; design: species or system Danio rerio; conditions: in vivo; method in brief: as §2
[7] = Acute toxicity in zebrafish embryo assessed as morphological changes by measuring yolk sac edema at upto 160 uM measured after 96 hrs post fertilization; design: species or system Danio rerio; conditions: in vivo; method in brief: as §1
[8] = Antioxidant activity assessed as ABTS radical scavenging activity after 6 mins by spectrophotometric analysis relative to control; assay type: functional; design: concentration or dose not given beside the values
[9] = Acute toxicity in zebrafish embryo assessed as survival rate at 96 hrs post fertilization relative to control; design: species or system Danio rerio; concentration or dose not given beside the values; conditions: in vivo; method in brief: as §2
[10] = Acute toxicity in zebrafish embryo assessed as morphological changes by measuring bent tail at upto 160 uM measured after 96 hrs post fertilization; design: species or system Danio rerio; conditions: in vivo; method in brief: as §1
[11] = Acute toxicity in zebrafish embryo assessed as morphological changes by measuring pericardial edema at upto 160 uM measured after 96 hrs post fertilization; design: species or system Danio rerio; conditions: in vivo; method in brief: as §1
[12] = Antioxidant activity assessed as DPPH radical scavenging activity after 30 mins by spectrophotometric analysis relative to control; assay type: functional; design: concentration or dose not given beside the values; method in brief: as §3
[13] = Acute toxicity in zebrafish embryo assessed as hatching rate at 20 to 160 uM measured after 48 hrs post fertilization relative to control; design: species or system Danio rerio; conditions: in vivo, dose 20-160 µM
Method in brief: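 Controls were water and water with 0.5% DMSO. Incubation at 26.8 ± 1 °C, 20 embryos per well. Hatching scored over 0–96 hpf under an inverted microscope. Triplicate, three independent experiments; mean ± SD; ANOVA.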

[14] = Antioxidant activity assessed as DPPH radical scavenging activity after 20 mins by […]; assay type: functional
[15] = Antioxidant activity assessed as ABTS radical scavenging activity after 30 mins by spectrophotometric analysis; assay type: functional
[16] = Antioxidant activity assessed as ABTS radical scavenging activity after 30 mins by […]

Compound	Activity [1]	survival at 96 h, 160 µM [2]	IC50 [3]	Activity [4]	IC50 [5]	survival at 96 h, 20 µM [6]	Activity [7]	Activity [8]	survival at 96 h ([9]; read-out: Activity)	Activity [10]	Activity [11]	Activity [12]	Activity [13]	IC50 [14]	IC50 [15]	IC50 [16]	survival at 96 h ([9]; read-out: Survival)
CCCCCCCCCCCC1=C(O)C(=O)C(Cc2cccc(Oc3ccccc3)c2)=C(O)C1=O	Toxic	70%	2.36 µM	Toxic	2.88 µM	52%	Toxic	80.2%	70%	Toxic	Toxic	80%	75.66%	–	–	–	–
CCCCCCCCCCCC1=C(O)C(=O)C=C(O)C1=O [EMBELIN]	Toxic	70%	3.12 µM	Toxic	3.12 µM	52%	Toxic	75.1%	70%	Toxic	Toxic	71.1%	75.66%	0.23 µg/mL (≈ 0.781 µM)	27.9 µg/mL (≈ 94.8 µM)	27.92 µg/mL (≈ 94.8 µM)	–
C#Cc1ccc(CC2=C(O)C(=O)C(CCCCCCCCCCC)=C(O)C2=O)cc1	Toxic	–	4.72 µM	Toxic	4.9 µM	–	Toxic	52.1%	–	Toxic	Toxic	50.3%	51.33%	–	–	–	> 90%
CCCCCCCCCCCC1=C(O)C(=O)C(Cc2ccccc2Cl)=C(O)C1=O	Toxic	–	5.54 µM	Toxic	4.62 µM	–	Toxic	52.1%	–	Toxic	Toxic	50.3%	51.33%	–	–	–	> 90%
